# Only some compounds are listed: those with a hit (about 1.8% of all), similar ones and a draw of the others.
# DNMT1 block = inhibitors of human DNMT1; P26358; DNMT1 molecular beacon, Hinp1I cleavage, fluorescence; inhibition (reported as % activation of signal), % at 10 µM; 360,000 tested, 0.83% active; in the data active = inhibition above about 50%
# HKDC1 inh = inhibitors of human hexokinase HKDC1. inhibition, % at 20 µM. recombinant HKDC1, G6PDH/diaphorase resazurin coupled fluorescence. 340,000 tested, 0.16% active. AID 493160. Q2TB90;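 active = inhibition above about 35% when tested at 20 µM, limit read from the data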
#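 System: Recombinant HKDC1 hexokinase | Amount: HKDC1 at 5 µg/mL | Reagent: Glucose with 1 mM ATP | Doses: Single 20 µM dose | Incubation: Reaction time 90 min, room temperature, protected from light | Signal: Coupled resazurin fluorescence, excitation 525 nm, emission 613 nm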
# Scp1 inh = inhibitors of human Scp-1 phosphatase; Recombinant Scp1, phosphopeptide, malachite green phosphate absorbance; 340,000 tested, 0.88% active; inhibition, % at 20 µM;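 active = inhibition above about 50% at 20 µM, limit read from the data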
# Target sequence (Q9GZU7 76-261 limits assumed): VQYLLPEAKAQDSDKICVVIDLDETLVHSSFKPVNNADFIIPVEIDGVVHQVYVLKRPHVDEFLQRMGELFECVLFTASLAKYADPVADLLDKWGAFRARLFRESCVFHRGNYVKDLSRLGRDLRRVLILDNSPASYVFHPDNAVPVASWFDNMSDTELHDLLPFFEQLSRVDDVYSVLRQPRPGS
#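 System: truncated SCP-1 phosphatase (76-261aa); medium: Tris acetate buffer pH 5.5 with MgCl2 and Tween-20; incubation: 45 min room-temperature reaction, 5 min colour, 30 min stabiliser; compound: single 20 µM dose, 1% DMSO; reagent: Phosphorylated 17-residue peptide substrate; read-out: % inhibition at 20 µM; technique: colorimetric free-phosphate detection, absorbance 630 nm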
# LMPTP block = blocks human LMPTP phosphatase | recombinant LMPTP-A, OMFP fluorogenic substrate, fluorescence intensity | P24666 | inhibition, % at 20 µM | AID 651560 | 360,000 tested, 0.22% active;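 active = compounds that cut the enzyme signal by at least half of the control window in the single-dose screen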
# Target sequence (P24666 whole entry, looked up): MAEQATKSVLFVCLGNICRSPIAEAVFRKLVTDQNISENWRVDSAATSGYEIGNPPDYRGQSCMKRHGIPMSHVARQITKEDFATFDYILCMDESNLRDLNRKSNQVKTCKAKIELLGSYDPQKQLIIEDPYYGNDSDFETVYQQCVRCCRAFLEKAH
#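 Assay system: LMPTP-A phosphatase enzyme | Input: 0.625 nM enzyme | Also added: Fluorogenic phosphatase substrate OMFP at 400 µM final | Compound dosing: One test concentration per compound, 20 µM, with 3% DMSO overall | Schedule: 50 min enzyme reaction at room temperature, protected from light | Signal: Fluorescence intensity | Benchmarks: no-enzyme and uninhibited controls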
# SUMO1-SIM PPI = modulators of human SUMO1-mediated protein-protein interactions. P63165. SUMO1 binding to a labelled peptide, TR-FRET, 1 h. inhibition, % at 20 µM. 360,000 tested, 0.33% active. AID 602429; in the data active = inhibition above about 37%
# Target sequence (P63165 whole entry, looked up): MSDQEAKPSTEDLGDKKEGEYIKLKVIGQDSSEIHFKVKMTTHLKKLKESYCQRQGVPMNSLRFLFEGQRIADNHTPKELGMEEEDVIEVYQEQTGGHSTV
# STEP inh = blocks human striatal-enriched tyrosine phosphatase; 360,000 tested, 0.25% active; recombinant STEP, OMFP fluorogenic substrate, fluorescence; inhibition, % at 20 µM; AID 588621; P54829;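 active = inhibition at 20 µM, scaled per plate between control wells, above about 37%, limit read from the data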
#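 System: STEP (striatal-enriched tyrosine phosphatase) enzyme, cell-free; medium: Bis-Tris pH 6.0 buffer with DTT, detergent; dosing: 20 µM, 1% DMSO; times: reaction 20 min, ambient temperature; detection: fluorescence, 480/540 nm; read-out basis: normalized % inhibition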
# Scp-1 conf = Scp-1 (human) inhibition, single-dose confirmed; shares compounds with Scp1 inh; inhibition, % at 20 µM; 2,500 tested, 61% active; recombinant SCP-1 catalytic domain, phosphate release, malachite green absorbance
# Scp-1 MG ctr = colorimetric interference in Scp-1 counter-screen; shares compounds with Scp1 inh; Colorimetric interference counterscreen, malachite green absorbance 630 nm; apparent inhibition (interference), % at 20 µM; 2,500 tested, under 10 active;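 also: compounds added after enzyme reaction finished so only phosphate colour detection is probed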
# Scp1 DSF = Scp-1 (human) binding by thermal shift | Recombinant SCP1, Sypro Orange thermal shift Tm | 1,500 tested, 25% active | shares compounds with Scp1 inh | thermal shift relative to vanadate control, % at 40 µM;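 active = substances whose mean melting-temperature shift, as a percentage of the reference inhibitor's shift, reaches about 5.3%, limit read from the data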
# HKDC1 act conf = confirmation of human HKDC1 activators. shares compounds with HKDC1 inh. recombinant HKDC1, G6PDH/diaphorase resazurin fluorescence; stronger effect = lower value. inhibition, % at 20 µM. 740 tested, 14% active. AID 504708;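 active = inhibition at or below a set negative limit, negative inhibition meaning the enzyme was activated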
# DNMT1 inh conf = confirmation of human DNMT1 inhibitors; shares compounds with DNMT1 block; inhibition, % at 10 µM; DNMT1 molecular beacon HinP1I cleavage, fluorescence; 2,300 tested, 8% active;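 active = average inhibition of at least 30% in the single-concentration confirmation test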
# Beacon interf = counter-screen for DNMT1 inhibitors: spectral interference; shares compounds with DNMT1 block; DNMT1 molecular beacon spectral interference counterscreen, fluorescence 485/520; activation (fluorescence interference), % at 10 µM; 2,300 tested, 1% active; AID 602387;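 active = activation of at least 30% at 10 µM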;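 also: DNMT1 catalytic domain with a HinP1I cleavage step and a FAM/dabcyl DNA beacon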
# STEP inh conf = STEP (human) phosphatase inhibition, single concentration confirmation; AID 623866; inhibition, % at 20 µM; 520 tested, 32% active; recombinant STEP, OMFP fluorogenic substrate, fluorescence; shares compounds with STEP inh; call rule not given here
# Numbers stand for hits; 0 = inactive; - = not tested or not shown.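 The calls were made as follows, unless noted: active = inhibition of at least 30% at 20 µM; inactive = the rest.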
SMILES,DNMT1 block,HKDC1 inh,Scp1 inh,LMPTP block,SUMO1-SIM PPI,STEP inh,Scp-1 conf,Scp-1 MG ctr,Scp1 DSF,STEP inh conf,others
Cc1cccc(NC(=O)COC(=O)CN2C(=O)c3ccccc3C2=O)c1C,0,-,-,0,0,0,-,-,-,-,
CC(=O)n1cc(N(C(=O)CCl)c2ccc(C)cc2)c2ccccc21,0,41,0,0,0,0,-,-,-,-,HKDC1 act conf=0
COc1cc(/C=C2\SC(c3ccc(C)cc3)=NC2=O)ccc1O,0,0,0,0,0,0,-,-,-,-,HKDC1 act conf=0
O=C(CCN1C(=O)/C(=C/c2ccc(Cl)cc2)SC1=S)Nc1ccc(C(=O)O)cc1,0,0,91.6,75.3,0,48.6,69.4,0,0,0,
O=C(COc1ccc([N+](=O)[O-])cc1)Nc1nnc(-c2cccnc2)s1,0,0,75.5,0,0,65.5,76.4,0,6.9,75.4,
COc1ccc(-c2c(-c3ccc4c(c3)OCO4)c3ccccc3n2C)cc1,0,0,0,0,0,0,-,-,-,-,
O=C(N/N=C/c1cc(Br)cc(Br)c1O)c1ccncc1,-,0,0,-,-,-,-,-,-,-,
CN(C)CCNC(=O)C1(C)Cc2c(-c3cccc(C(F)(F)F)c3)ccnc2O1 (centres undefined),0,-,-,0,0,0,-,-,-,-,
CCc1ccc(N=C2NC(=O)/C(=C/c3ccc(OCC(=O)O)cc3)S2)cc1,0,0,74.2,0,0,41.4,42.4,0,0,70.5,
c1ccc2c(CN3CCSCC3)cccc2c1,0,0,0,0,0,0,-,-,-,-,
CCc1ccc2c(c1)NC(=O)C2(C)Cc1ccccc1OC (centres undefined),0,-,-,0,0,0,-,-,-,-,
C=CCNC(=O)c1ccc(Cn2c(=S)[nH]c3cc4c(cc3c2=O)OCO4)cc1,0,0,85.7,0,0,47.3,57.6,0,0,0,
CCOc1ccc(S(=O)(=O)NCc2ccccc2Cl)cc1C(N)=O,0,0,0,0,0,0,0,0,-,-,
O=C(O)C(=Cc1ccc([N+](=O)[O-])cc1)c1cccc(Cl)c1,0,-,-,0,0,0,-,-,-,-,
O=C(Nc1cc([N+](=O)[O-])ccc1O)c1cccc(C(=O)Nc2cc([N+](=O)[O-])ccc2O)c1,0,0,98.3,96.6,56.3,99.4,95.9,0,16.0,58.5,
Cc1ccc(-c2nc(NC(=O)CSc3cc(C)c4ccccc4n3)ns2)cc1,89.9,56.8,106.0,66.4,0,69.9,83.6,0,0,49.9,HKDC1 act conf=0;DNMT1 inh conf=0;Beacon interf=0
Cc1c(CC(=O)NCCCCCC(=O)O)c(=O)oc2c(C)c3oc4c(c3cc12)CCCC4,0,0,94.4,0,0,97.2,93.7,0,0,89.4,
O=C(CSc1nnc(CNC(=O)c2c(F)cccc2Cl)o1)NC1CCCCC1,0,0,0,0,0,0,-,-,-,-,
O=C1NN(c2cccc(Br)c2)C(=O)/C1=C\c1ccc(N2CCOCC2)cc1,65.2,0,51.6,66.2,0,82.5,48.5,0,0,72.5,DNMT1 inh conf=0;Beacon interf=0
COc1cc(/C=C2/SC(=S)N(CCC(=O)Nc3ccc(C(=O)O)cc3)C2=O)cc(OC)c1OC,0,0,67.7,0,0,41.6,63.2,0,24.7,0,
CCCCCn1c(N)c(-c2nc3ccccc3o2)c2c([N+](=O)[O-])nn(C)c(=O)c21,91.9,0,98.7,83.4,0,96.8,72.7,0,5.4,40.4,DNMT1 inh conf=0;Beacon interf=0
CCOc1cc(/C=C2/NC(=O)NC2=O)cc(Br)c1OCc1ccc(C(=O)O)cc1,0,0,73.4,56.4,0,96.5,87.7,0,0,0,
O=C(O)C(S)C(S)C(=O)O (centres undefined),86.2,0,95.8,0,0,50.0,64.8,0,0,100.8,
O=C(C[C@@H]1CC[C@@H]2[C@H](COC[C@H](O)CN2C(=O)Nc2ccc(F)cc2)O1)NCCc1ccncc1,-,-,-,0,0,-,-,-,-,-,
Cc1ccc(S(=O)(=O)Cc2ccc(C(=O)O)o2)cc1,88.8,0,86.5,0,0,55.3,50.4,0,7.9,50.4,DNMT1 inh conf=0;Beacon interf=0
SMILES,DNMT1 block,HKDC1 inh,Scp1 inh,LMPTP block,SUMO1-SIM PPI,STEP inh,Scp-1 conf,Scp-1 MG ctr,Scp1 DSF,STEP inh conf,others
CC(C)CCN1CC(C(=O)NCCC2=CCCCC2)CC1=O (centres undefined),0,0,0,0,0,0,0,0,-,-,
COc1cccc(C(=O)NCC2(c3ccccc3)CCCC2)c1OC,0,0,0,0,0,0,-,-,-,-,
COC(=O)[C@]12CCCCC=C1N(Cc1ccccc1)C(=O)[C@H](CC(=O)NCc1cccc(C(F)(F)F)c1)C2,-,-,-,0,0,-,-,-,-,-,
COc1ccc(C2=NN(C(=O)CCCC(=O)O)C(c3cn(-c4ccccc4)nc3-c3ccccc3)C2)cc1 (centres undefined),0,0,96.7,0,0,69.8,85.9,0,0,0,
O=C(O)c1ccc(Nc2nc(-c3ccc([N+](=O)[O-])cc3)nc3ccccc23)cc1,0,0,81.6,62.7,0,88.8,56.8,0,9.2,0,
CCCCNC(=O)C(NC(=O)c1ccc(=O)[nH]c1)C(=O)c1ccccc1 (centres undefined),0,-,-,0,0,0,-,-,-,-,
CC(=O)Nc1ccc(OC(F)(F)C(F)F)c(NC(C)=O)c1,0,0,0,0,0,0,-,-,-,-,
Cc1nc(SCC(=O)NCc2ccco2)c2c3c(sc2n1)CCCC3,0,0,0,0,0,0,-,-,-,-,

# Screens deposited in PubChem BioAssay by Sanford-Burnham Center for Chemical Genomics.
